Active and inactive are the calls of the source. No cut-off for these calls is given here.
Columns and labels:
[1] = Half life in CD1 mouse liver microsomes at 1 uM preincubated for 5 mins followed by NADPH addition and measured by LC/MS/MS analysis; type: ADME, microsome; conditions: mouse, microsomes, 1 µM
[2] = Drug uptake in BALB/c mouse lungs at 25 mg/kg, po via gavage measured after 4 hrs post dose by […]; type: ADME, organism-based, Lung; conditions: read-out: Drug uptake
Procedure, shortened: (§1)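 BALB/c mice get a single oral gavage dose of 25 mg/kg; tissues are collected 4 h post-dose. About 100 mg tissue is diluted 5-fold in PBS and homogenized. Homogenate is extracted as for plasma (ketoconazole internal standard, acetonitrile extraction) and quantified by HPLC-UV at 291 nm, 0.1 μM detection limit, n=2.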

[3] = Half life in Sprague-Dawley rat liver microsomes at 1 uM preincubated for 5 mins followed by NADPH addition and measured by LC/MS/MS analysis; type: ADME, microsome; conditions: microsomes, 1 µM
[4] = Lipophilicity, log P of the compound; type: physicochemical; conditions: octanol/water
[5] = Drug uptake in BALB/c mouse brain at 25 mg/kg, po via gavage measured after 4 hrs post dose by LC-MS analysis; conditions: in vivo
[6] = Hepatic clearance in CD1 mouse liver microsomes at 1 uM preincubated for 5 mins followed by NADPH addition and measured after 45 mins by LC/MS/MS analysis; type: ADME, microsome
[7] = Drug uptake in BALB/c mouse brain at 25 mg/kg, po via gavage measured after 4 hrs post dose by […]; type: ADME, organism-based; conditions: read-out: Drug uptake; procedure, shortened: as §1
[8] = Intrinsic clearance in CD1 mouse liver microsomes at 1 uM preincubated for 5 mins followed by NADPH addition and measured after 45 mins by LC/MS/MS analysis; type: ADME, microsome; conditions: read-out: CLH
[9] = Drug uptake in BALB/c mouse blood at 25 mg/kg, po via gavage measured after 2 hrs post dose by LC-MS analysis; type: ADME, organism-based; conditions: in vivo
[10] = Hepatic clearance in human liver microsomes at 1 uM preincubated for 5 mins followed by NADPH addition and measured after 45 mins by LC/MS/MS analysis; type: ADME, microsome
[11] = Drug uptake in BALB/c mouse intestine at 25 mg/kg, po via gavage measured after 2 hrs post dose by LC-MS analysis; type: ADME, organism-based; conditions: read-out: Drug uptake
[12] = Intrinsic clearance in human liver microsomes at 1 uM preincubated for 5 mins followed by NADPH addition and measured after 45 mins by LC/MS/MS analysis; type: ADME, microsome; conditions: read-out: CLH
[13] = Intrinsic clearance in Sprague-Dawley rat liver microsomes at 1 uM preincubated for 5 mins followed by NADPH addition and measured after 45 mins by LC/MS/MS analysis; type: ADME, microsome; conditions: read-out: CLH
[14] = Drug uptake in BALB/c mouse liver at 25 mg/kg, po via gavage measured after 4 hrs post dose by […]; type: ADME, organism-based; conditions: read-out: Drug uptake; procedure, shortened: as §1
[15] = molecular target: Putative lanosterol 14-alpha-demethylase (Leishmania infantum) (UniProt A2TEF2); experiment: Inhibition of Leishmania infantum CYP51 expressed in Escherichia coli using [3-3H]-obtusifoliol as substrate after 60 mins by LC-MS analysis
Procedure, shortened: (§2)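 Reconstituted reaction: 1 μM purified CYP51, 2 μM T. brucei NADPH-P450 reductase, 100 μM dilauroylphosphatidylcholine, isocitrate dehydrogenase/isocitrate regeneration, 50 mM K phosphate pH 7.2, 10% glycerol. [3-3H]sterol substrate at 50 μM final (eburicol for T. cruzi; obtusifoliol for T. brucei and L. infantum) with inhibitor at 1.1 μM final. Preincubate 60 s at 37 °C, start with 100 μM NADPH, run 60 min, EtOAc extraction. Gives % inhibition of 14α-demethylation, triplicate, mean ± SD.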

[16] = Drug uptake in BALB/c mouse spleen at 25 mg/kg, po via gavage measured after 4 hrs post dose by […]; type: ADME, organism-based; conditions: read-out: Drug uptake; procedure, shortened: as §1
[17] = Drug uptake in BALB/c mouse lungs at 25 mg/kg, po via gavage measured after 2 hrs post dose by LC-MS analysis; type: ADME, organism-based, Lung; conditions: in vivo
[18] = Drug uptake in BALB/c mouse heart at 25 mg/kg, po via gavage measured after 2 hrs post dose by LC-MS analysis; type: ADME, organism-based; conditions: in vivo
[19] = Drug uptake in BALB/c mouse blood at 25 mg/kg, po via gavage measured after 4 hrs post dose by […]; type: ADME, organism-based; conditions: read-out: Drug uptake; procedure, shortened: as §1
[20] = Drug uptake in BALB/c mouse liver at 25 mg/kg, po via gavage measured after 2 hrs post dose by LC-MS analysis; type: ADME, organism-based; conditions: in vivo
[21] = Drug uptake in BALB/c mouse spleen at 25 mg/kg, po via gavage measured after 2 hrs post dose by LC-MS analysis; type: ADME, organism-based; conditions: in vivo
[22] = Half life in human liver microsomes at 1 uM preincubated for 5 mins followed by NADPH addition and measured by LC/MS/MS analysis; type: ADME, microsome; conditions: microsomes, 1 µM
[23] = Maximum plasma concentration in BALB/c mouse at 25 mg/kg, po via gavage by […]; type: ADME, organism-based; set-up: dose 25 mg/kg, route oral
Procedure, shortened: (§3)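 Single oral gavage dose of 25 mg/kg in BALB/c mice; blood sampled at 1, 2, 4, 6, 10, 16, 24 h. Plasma is diluted in PBS with ketoconazole internal standard, extracted with 80% acetonitrile, dried and redissolved. Analysed by reversed-phase HPLC with UV at 291/250 nm, 0.1 μM detection limit. Lifetime is time until undetectable.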

[24] = molecular target: Sterol 14-alpha demethylase (Trypanosoma cruzi (strain CL Brener)) (UniProt Q7Z1V1); experiment: Inhibition of Trypanosoma cruzi Y CYP51 expressed in Escherichia coli using [3-3H]-eburicol as substrate after 60 mins by LC-MS analysis; procedure, shortened: as §2
[25] = Hepatic clearance in Sprague-Dawley rat liver microsomes at 1 uM preincubated for 5 mins followed by NADPH addition and measured after 45 mins by LC/MS/MS analysis; type: ADME, microsome
Procedure, shortened: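 Pooled liver microsomes at 0.5 mg/mL: human (mixed gender), male Sprague-Dawley rat, or male CD-1 mouse, with test compound at 1 μM, triplicate. In vitro t1/2 is scaled to CLint (45 mg microsomes/g liver; 45 g liver/kg scaling factor). CLhep uses well-stirred model with hepatic blood flow 21 (human), 70 (rat), 90 (mouse) mL/min/kg.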

[26] = molecular target: Lanosterol 14-alpha-demethylase (Trypanosoma brucei brucei (strain 927/4 GUTat10.1)) (UniProt Q385E8); experiment: Inhibition of Trypanosoma brucei […] CYP51 expressed in Escherichia coli using [3-3H]-obtusifoliol as substrate after 60 mins by LC-MS analysis; procedure, shortened: as §2
[27] = Drug uptake in BALB/c mouse heart at 25 mg/kg, po via gavage measured after 4 hrs post dose by […]; type: ADME, organism-based; conditions: read-out: Drug uptake; procedure, shortened: as §1
[28] = Plasma concentration in BALB/c mouse assessed as time until the compound becomes undetectable at 25 mg/kg, po via gavage […]; type: ADME, organism-based; conditions: in vivo; procedure, shortened: as §3
[29] = Cmax in BALB/c mouse at 25 mg/kg, po via gavage measured after 2 hrs post dose by […]; type: ADME, organism-based; set-up: dose 25 mg/kg, route oral; conditions: in vivo; procedure, shortened: as §3

Chain of Lanosterol 14-alpha-demethylase (Trypanosoma brucei brucei (strain 927/4 GUTat10.1)) (Q385E8 1-481): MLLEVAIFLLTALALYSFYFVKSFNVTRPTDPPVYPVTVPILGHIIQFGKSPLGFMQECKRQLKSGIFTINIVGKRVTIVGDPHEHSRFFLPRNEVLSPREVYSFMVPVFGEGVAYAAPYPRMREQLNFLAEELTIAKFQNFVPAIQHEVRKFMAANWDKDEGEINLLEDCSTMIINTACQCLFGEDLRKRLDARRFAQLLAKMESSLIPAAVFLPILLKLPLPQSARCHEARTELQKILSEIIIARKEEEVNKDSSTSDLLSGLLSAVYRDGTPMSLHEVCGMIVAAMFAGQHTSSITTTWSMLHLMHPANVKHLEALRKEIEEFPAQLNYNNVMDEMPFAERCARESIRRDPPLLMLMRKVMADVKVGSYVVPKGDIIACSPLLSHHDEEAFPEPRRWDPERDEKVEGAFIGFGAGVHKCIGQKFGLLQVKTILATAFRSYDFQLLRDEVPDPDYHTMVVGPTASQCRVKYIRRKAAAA
Chain of Sterol 14-alpha demethylase (Trypanosoma cruzi (strain CL Brener)) (Q7Z1V1 whole entry, looked up): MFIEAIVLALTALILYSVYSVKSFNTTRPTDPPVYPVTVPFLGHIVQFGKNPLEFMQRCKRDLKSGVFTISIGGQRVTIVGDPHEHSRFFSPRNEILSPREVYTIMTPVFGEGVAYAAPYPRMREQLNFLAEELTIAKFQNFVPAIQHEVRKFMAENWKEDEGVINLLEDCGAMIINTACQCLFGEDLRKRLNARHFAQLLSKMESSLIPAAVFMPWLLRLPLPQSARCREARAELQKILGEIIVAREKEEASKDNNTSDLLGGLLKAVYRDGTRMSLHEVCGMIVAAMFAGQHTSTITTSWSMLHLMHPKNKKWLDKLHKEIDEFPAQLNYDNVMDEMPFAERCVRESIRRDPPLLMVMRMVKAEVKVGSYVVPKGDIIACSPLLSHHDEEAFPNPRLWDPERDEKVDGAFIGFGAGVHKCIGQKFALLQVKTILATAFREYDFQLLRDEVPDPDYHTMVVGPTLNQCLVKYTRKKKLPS
Chain of Putative lanosterol 14-alpha-demethylase (Leishmania infantum) (A2TEF2 1-480): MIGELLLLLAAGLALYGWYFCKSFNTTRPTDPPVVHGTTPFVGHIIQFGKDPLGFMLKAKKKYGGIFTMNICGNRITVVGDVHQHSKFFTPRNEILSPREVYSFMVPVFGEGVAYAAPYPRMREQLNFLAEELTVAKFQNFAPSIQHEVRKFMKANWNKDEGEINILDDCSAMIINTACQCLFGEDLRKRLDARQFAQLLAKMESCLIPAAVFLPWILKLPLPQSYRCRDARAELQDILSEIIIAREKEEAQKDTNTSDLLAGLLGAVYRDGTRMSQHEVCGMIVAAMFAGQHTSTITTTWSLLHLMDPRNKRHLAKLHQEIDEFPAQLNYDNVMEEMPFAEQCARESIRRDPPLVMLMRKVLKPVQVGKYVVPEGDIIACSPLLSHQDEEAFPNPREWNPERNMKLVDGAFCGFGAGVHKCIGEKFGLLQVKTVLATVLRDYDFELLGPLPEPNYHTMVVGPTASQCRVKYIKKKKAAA

t1/2 [1]	concentration at 4 h [2]	t1/2 [3]	logP [4]	CLhep predicted at 1 µM [6]	concentration at 4 h [7]	CLint scaled at 1 µM [8]	CLhep predicted at 1 µM [10]	CLint scaled at 1 µM [12]	CLint scaled at 1 µM [13]	concentration at 4 h [14]	concentration at 4 h [16]	concentration at 4 h [19]	t1/2 [22]	Cmax [23]	CLhep predicted at 1 µM [25]	concentration at 4 h [27]	Structure (SMILES)	further results
43 min	< 0.1 µM	48 min	4.39	52.6 mL/min/kg	< 0.1 µM	127 mL/min/kg	7.46 mL/min/kg	11.6 mL/min/kg	58.1 mL/min/kg	< 0.1 µM	< 0.1 µM	< 0.1 µM	108 min	< 0.1 µM	31.7 mL/min/kg	< 0.1 µM	CS(=O)(=O)c1ccc(-c2ccc([C@H](Cn3ccnc3)NC(=O)c3ccc(-c4nnc(-c5ccccc5)o4)cc3)c(Cl)c2)cc1	Drug uptake [5]: Not Active; Drug uptake [9]: Not Active; concentration at 2 h [11]: 130 µM; inhibition [15]: inactive; Drug uptake [17]: Not Active; Drug uptake [18]: Not Active; Drug uptake [20]: Not Active; Drug uptake [21]: Not Active; inhibition [24]: inactive; inhibition [26]: inactive
160 min	8 µM	20 min	5.68	24.8 mL/min/kg	0.1 µM	34.2 mL/min/kg	10.5 mL/min/kg	20.9 mL/min/kg	142 mL/min/kg	21 µM	5 µM	9 µM	60 min	28 µM	46.9 mL/min/kg	5 µM	O=C(N[C@@H](Cn1ccnc1)c1ccc(-c2ccccc2)cc1Cl)c1ccc(-c2nnc(-c3ccccc3)o2)cc1	Time [28]: < 10 h; Cmax [29]: 28 µM
